{"source": "ChEMBL document CHEMBL1142382", "about": "“Synthesis and biological activity of a 3,4,5-trimethoxybenzoyl ester analogue of epicatechin-3-gallate” (J Med Chem, 2008)", "key": {"Caco-2 [1]": {"system": "Caco-2", "assay": "Growth inhibition of human Caco-2 cells at 25 uM after 6 days", "assay_type": "functional, cell-based", "how_it_was_run": "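Caco-2 cells treated 6 days with 25 μM compound; MTT viability expressed as percent of untreated control (100%); mean of three independent experiments ± SD.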"}, "[2]": {"assay": "Antioxidant activity assessed as ABTS radical scavenging activity", "assay_type": "functional", "how_it_was_run": "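ABTS radical cation generated from ABTS (150 μM) with H2O2 (75 μM) and HRP (0.25 μM) in citrate-phosphate pH 4.5, diluted in 5 mM PBS pH 7.4 to A734 0.70, pre-warmed 30 °C. Compounds in PBS (50 μM stock) at four concentrations within the Trolox dose-response range, triplicates; A734 read 1 min after mixing; TEAC derived from Trolox curve.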"}, "[3]": {"target": "T1, Dihydrofolate reductase (Homo sapiens) (UniProt P00374)", "T1 sequence (whole entry)": "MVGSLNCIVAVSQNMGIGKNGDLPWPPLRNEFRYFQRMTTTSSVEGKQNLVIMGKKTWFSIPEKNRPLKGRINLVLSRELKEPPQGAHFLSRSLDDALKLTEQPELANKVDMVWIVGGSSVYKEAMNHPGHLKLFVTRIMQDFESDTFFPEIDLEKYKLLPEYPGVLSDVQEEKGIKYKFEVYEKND", "assay": "Dissociation constant for binding to free human recombinant DHFR by fluorescence titration"}, "Caco-2 [4]": {"system": "Caco-2", "assay": "Antiproliferative activity against human Caco-2 cells after 6 days by MTT assay", "assay_type": "functional, cell-based", "conditions": "Caco-2, 144 h", "how_it_was_run": "(§1)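 ATCC lines kept in medium with 10% FCS and antibiotics; plated at 1000 cells/well, grown to 50-60% confluence, then exposed for 6 days. Viability by MTT, formazan read at 570 nm; IC50 derived.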"}, "SK-MEL-28 [5]": {"system": "SK-MEL-28", "assay": "Down regulation of thymidylate synthase mRNA expression in human SkMel28 cells at 20 uM after 24 hrs", "assay_type": "functional, cell-based", "how_it_was_run": "(§2)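 SkMel-28 cells treated and mRNA quantified by SYBR Green real-time PCR (95 °C 15 min; 40-50 cycles 94 °C 30 s, 55 °C 30 s, 72 °C 1 min), triplicate reactions, at least two independent experiments; melting-curve specificity check; expression relative to normal human epidermal melanocytes.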"}, "MCF7": {"system": "MCF7", "assay": "Antiproliferative activity against human MCF7 cells after 6 days by MTT assay", "assay_type": "functional, cell-based", "conditions": "MCF7, 144 h", "how_it_was_run": "as §1"}, "SK-MEL-28 [6]": {"system": "SK-MEL-28", "assay": "Growth inhibition of human SkMel28 cells at 20 uM after 6 days", "assay_type": "functional, cell-based"}, "SK-MEL-28 [7]": {"system": "SK-MEL-28", "assay": "Down regulation of DHFR mRNA expression in human SkMel28 cells at 20 uM after 24 hrs", "assay_type": "functional, cell-based", "how_it_was_run": "as §2"}, "[8]": {"assay": "Antiproliferative activity against human H1264 cells after 6 days by MTT assay", "assay_type": "functional, cell-based", "conditions": "H1264, 144 h", "how_it_was_run": "as §1"}, "SK-MEL-28 [9]": {"system": "SK-MEL-28", "assay": "Down regulation of methyltetrahydrofolate reductase mRNA expression in human SkMel28 cells at 20 uM after 24 hrs", "assay_type": "functional, cell-based", "how_it_was_run": "as §2"}, "SK-MEL-28 [10]": {"system": "SK-MEL-28", "assay": "Antiproliferative activity against human SkMel28 cells after 6 days by MTT assay", "assay_type": "functional, cell-based", "conditions": "SK-MEL-28, 144 h", "how_it_was_run": "as §1"}, "[11]": {"assay": "Prooxidant activity assessed as enhancement of NADPH oxidation at 50 uM", "assay_type": "functional", "how_it_was_run": "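Rate of NADPH (0.1 mM) oxidation measured with 50 μM catechin in sodium-phosphate buffer, pH 7.4, 37 °C. Read-out is the fall in NADPH absorbance at 340 nm. Runs were done with and without bovine liver SOD at 10 μg/mL.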"}, "[12]": {"target": "T1, Dihydrofolate reductase (Homo sapiens)", "assay": "Inhibition of human recombinant DHFR at 100 uM", "how_it_was_run": "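Recombinant human DHFR activity at 25 °C followed as drop in NADPH/DHF absorbance at 340 nm in Mes 0.025 M, sodium acetate 0.025 M, Tris 0.05 M, NaCl 0.1 M, pH 7.4, with 1 mM ascorbic acid; reaction started with enzyme; compounds at 100 μM; activity relative to no-compound control, mean of five experiments.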"}, "[13]": {"assay": "Stability in human HT29 cells assessed as half life", "assay_type": "ADME, cell-based", "conditions": "HT-29 cells"}}, "note": "Calls of active or inactive are those of the source. No cut-off for these calls is given here.", "data": [{"compound": "O=C(O[C@@H]1Cc2c(O)cc(O)cc2O[C@@H]1c1ccc(O)c(O)c1)c1cc(O)c(O)c(O)c1", "values": [{"measurement": "Activity", "setting": "Caco-2 [1]", "result": "Active"}, {"measurement": "Activity", "setting": "[2]", "result": 4.9, "unit": "mM"}, {"measurement": "Kd", "setting": "[3]", "result": 1780, "unit": "nM"}]}, {"compound": "COc1cc(C(=O)O[C@@H]2Cc3c(O)cc(O)cc3O[C@@H]2c2ccc(O)c(O)c2)cc(OC)c1OC", "values": [{"measurement": "IC50", "setting": "Caco-2 [4]", "result": 33000, "unit": "nM"}, {"measurement": "Activity", "setting": "Caco-2 [1]", "result": "Active"}, {"measurement": "Activity", "setting": "[2]", "result": 1.9, "unit": "mM"}, {"measurement": "Activity", "setting": "SK-MEL-28 [5]", "result": "Active"}, {"measurement": "IC50", "setting": "MCF7", "result": 80000, "unit": "nM"}, {"measurement": "Activity", "setting": "SK-MEL-28 [6]", "result": "Active"}, {"measurement": "Activity", "setting": "SK-MEL-28 [7]", "result": "Active"}, {"measurement": "IC50", "setting": "[8]", "result": 18000, "unit": "nM"}, {"measurement": "Activity", "setting": "SK-MEL-28 [9]", "result": "Active"}, {"measurement": "IC50", "setting": "SK-MEL-28 [10]", "result": 2900, "unit": "nM"}, {"measurement": "Kd", "setting": "[3]", "result": 2100, "unit": "nM"}]}, {"compound": "Oc1cc(O)c2c(c1)O[C@H](c1cc(O)c(O)c(O)c1)[C@H](O)C2", "values": [{"measurement": "Activity", "setting": "[11]", "result": "Active"}, {"measurement": "Activity", "setting": "[12]", "result": "inactive"}]}, {"compound": "O=C(O[C@@H]1Cc2c(O)cc(O)cc2O[C@@H]1c1cc(O)c(O)c(O)c1)c1cc(O)c(O)c(O)c1", "note": "[EPIGALOCATECHIN GALLATE]", "values": [{"measurement": "Activity", "setting": "Caco-2 [1]", "result": "Active"}, {"measurement": "Activity", "setting": "[2]", "result": 4.8, "unit": "mM"}, {"measurement": "Activity", "setting": "[11]", "result": "Active"}, {"measurement": "Kd", "setting": "[3]", "result": 920, "unit": "nM"}, {"measurement": "half-life", "setting": "[13]", "result": "< 2", "unit": "h"}]}, {"compound": "Oc1cc(O)c2c(c1)O[C@H](c1ccc(O)c(O)c1)[C@H](O)C2", "values": [{"measurement": "Activity", "setting": "[12]", "result": "inactive"}]}, {"compound": "VITAMIN E", "values": [{"measurement": "Activity", "setting": "[2]", "result": 1, "unit": "mM"}]}]}
